CDK5 p35 inh: inhibitors of human CDK5/p35 kinase; Q00535+Q15078; AID 488839; inhibition, % at 10 µM; Recombinant CDK5/p35, ADP-Glo luminescence, 60 min; 330,000 tested, 0.01% active;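 active means highest replicate inhibition of at least 50% and at least 75% of replicates reaching 50%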
Target sequence (Q00535 whole entry, looked up): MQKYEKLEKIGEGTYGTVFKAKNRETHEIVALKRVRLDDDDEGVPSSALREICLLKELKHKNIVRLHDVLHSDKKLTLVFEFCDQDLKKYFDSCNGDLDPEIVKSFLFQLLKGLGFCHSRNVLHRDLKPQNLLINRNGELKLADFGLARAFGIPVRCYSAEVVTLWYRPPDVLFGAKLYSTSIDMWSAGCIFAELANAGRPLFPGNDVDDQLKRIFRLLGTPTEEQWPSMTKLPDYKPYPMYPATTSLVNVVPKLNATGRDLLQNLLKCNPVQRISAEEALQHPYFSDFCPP
Target sequence (Q15078 whole entry, looked up): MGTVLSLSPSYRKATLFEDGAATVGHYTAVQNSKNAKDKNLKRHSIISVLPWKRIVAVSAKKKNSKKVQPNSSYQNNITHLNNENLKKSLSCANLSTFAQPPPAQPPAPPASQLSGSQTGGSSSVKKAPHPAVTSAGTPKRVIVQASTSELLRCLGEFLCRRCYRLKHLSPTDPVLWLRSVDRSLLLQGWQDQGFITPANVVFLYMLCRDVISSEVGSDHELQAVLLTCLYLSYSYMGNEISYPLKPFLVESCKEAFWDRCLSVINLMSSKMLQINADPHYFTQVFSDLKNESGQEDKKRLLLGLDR
Glyco luc inh: N-linked glycosylation inhibition. D54 ERlucT glycosylation luciferase reporter, 24 h; percent of 100 nM tunicamycin response. reporter increase, % at 12.5 µM. 360,000 tested, 0.23% active;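 active means mean luciferase reporter signal, scaled so untreated is 0 and the glycosylation-blocking control 100, at or above a set limit in every replicate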;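 further: luciferase carries N-glycosylation sites so blocking glycosylation raises the light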
CAL PDZ FP-1: inhibitors of human CAL PDZ peptide binding; inhibition, % at 24.9 µM; Q9HD26; 300,000 tested, 0.92% active; purified CAL PDZ, TMR-peptide fluorescence polarization, 1 h;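 active means mean inhibition of at least 30% with at least half of replicates also reaching 30%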
CAL PDZ FP-2: inhibitors of human CAL PDZ peptide binding. Q9HD26. purified CAL PDZ, TMR-peptide fluorescence polarization, 1 h. inhibition, % at 20 µM. 330,000 tested, 0.02% active. AID 504414;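 active means highest replicate inhibition of at least 40%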
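System: purified tagged CAL PDZ domain construct (CerCALP). Schedule: 1 h incubation at room temperature before polarization reading. Medium: 25 mM sodium phosphate pH 7.4, 150 mM NaCl, TCEP, IgG, Thesit. Read-out: percent inhibition from loss of millipolarization. Measured by: FP readout, S and P plane fluorescence. Probe or stimulus: fluorescent TMR peptide probe.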
PvdQ acylase: blocks Pseudomonas aeruginosa PvdQ acylase activity; purified PvdQ acylase, fluorescence plate reader; 340,000 tested, 0.063% active; inhibition, % at 10 µM; in the data active means inhibition above about 30%, passing the limit was not always enough
Vif inh: inhibitors of HIV Vif; inhibition, % at 7.49 µM; 340,000 tested, 0.35% active; AID 602346; HEK293T cells, Vif self-association by quenched fluorescence, imaging, 24 h; in the data active means inhibition above about 50%, passing the limit was not always enough
Numbers stand for hits; 0 = inactive; ? = inconclusive; - = not tested or not shown; + = active, no number. Only some compounds are listed: those with a hit (about 1.4% of all), similar ones and a draw of the others.

SMILES | CDK5 p35 inh | Glyco luc inh | CAL PDZ FP-1 | CAL PDZ FP-2 | PvdQ acylase | Vif inh
COc1cc([N+](=O)[O-])ccc1NC(=O)NCC1CCN(Cc2ccc(Cl)cc2)CC1 | 0 | 0 | 46 | - | 0 | 0
Clc1cncc(Cl)c1N/N=C/c1ccncc1 | 52 | 0 | 0 | 0 | 0 | 0
COc1cc2[nH]c(=O)n(CCCC(=O)NC3CCCCC3)c(=O)c2cc1OC | 0 | 0 | 0 | 0 | 0 | 55.2
Cc1ccc(S(=O)(=O)N2CCOC23CCN(C(=O)C(=O)NCCC(C)C)CC3)cc1 | 0 | 0 | 0 | 0 | 0 | 0
Cn1nnnc1SCC(=O)Nc1ccc(Oc2ccccc2)cc1 | 0 | 0 | 0 | 0 | 0 | 0
COC(=O)C1=C(C)N(Cc2ccco2)C(=O)/C1=C\c1ccc(N(C)C)cc1 | 0 | 0 | 0 | 0 | 0 | 71
COc1ccc(CCNC(=O)C(=O)Nc2nccs2)cc1OC | 0 | 0 | 0 | 0 | 0 | 0
CC1=C(C(=O)OCC2CCCO2)C(c2ccncc2)C2=C(CC(C)(C)CC2=O)N1 (stereo unspecified) | 0 | 0 | 40.3 | - | 0 | 0
Cc1cc(C(=O)COc2ccccc2Cl)c(C)n1-c1ccc2c(c1)OCO2 | 0 | 0 | 45 | 0 | 0 | 0
CSCCC1NC(=O)N(CC(=O)Nc2ccc3c(c2)OCCO3)C1=O (stereo unspecified) | 0 | 0 | 0 | 0 | 0 | 0
Cc1noc(C)c1NC(=O)Nc1cccc2c1O[C@H](CN(C)C(=O)NC(C)C)[C@@H](C)CN([C@H](C)CO)C2=O | 0 | 0 | 0 | 0 | 0 | 0
CCN(C(=O)COC(=O)/C=C/c1nc2ccccc2s1)c1c(N)n(Cc2ccccc2)c(=O)[nH]c1=O | 0 | 0 | 0 | 0 | 0 | 0
C=CCSc1nnc(NC(=O)CCNC(=O)c2ccccc2Cl)s1 | - | 0 | - | - | - | -
COCC(=O)Oc1c(S(=O)(=O)c2ccc(C)cc2)c(C)nn1-c1ccccc1 | 0 | 0 | 0 | - | 34 | 0
CCCCOc1ccc(C(=O)Nc2cc(C)c(OCC(=O)N3CCOCC3)c(C)c2)cc1 | 0 | 0 | 0 | 0 | 0 | 0
Cc1cccc2nc(C(=O)Nc3cc(Cl)ccc3-n3cncn3)cn12 | 0 | 0 | 0 | 0 | 0 | 75
N#C/C(=C(/O)c1ccccc1F)c1nc2cc(C(F)(F)F)ccc2s1 | 0 | 0 | 0 | 0 | 0 | 0
Cc1c(NS(=O)(=O)c2ccc(S(=O)(=O)c3ccccc3)s2)c(=O)n(-c2ccccc2)n1C | 0 | 0 | 50 | 0 | 0 | 0
NNC(=O)c1ccc2[nH]c3c(c2c1)CCCC3 | 0 | 0 | - | 0 | 0 | 0
COc1ccc([C@H]2CC(=O)C=C(c3c(OC)cccc3OC)C2)cc1 | 0 | 28.6 | 0 | 0 | 0 | -
Cc1cc(=O)[nH]c2c1cnn2C(C)c1ccccc1 (stereo unspecified) | 0 | 0 | 0 | 0 | 0 | 0
COc1c(Br)cc(Br)cc1/C=N/NC(=O)c1cccnc1 | 0 | 30 | 0 | 0 | 0 | 0
C=C(C)CSc1nc2ncc(Cl)cc2[nH]1 | 0 | 0 | 0 | 0 | 0 | 68.7
O=C(Nc1ccccc1Oc1ccsc1C(=O)O)c1ccccc1 | 0 | 0 | 39 | 0 | 0 | 0
CCCn1c(N)c(C(=O)CSc2nnc(-c3cccs3)n2C2CC2)c(=O)[nH]c1=O | 0 | 0 | 0 | 0 | 0 | 0
SMILES | CDK5 p35 inh | Glyco luc inh | CAL PDZ FP-1 | CAL PDZ FP-2 | PvdQ acylase | Vif inh
CCCS(=O)(=O)N1CCCC(C(=O)NCCCN2CCN(c3ccccc3F)CC2)C1 (stereo unspecified) | 0 | 0 | 0 | 0 | 0 | 59.0
Cc1ccc(CN2CC(C(=O)Nc3cc(C)ccn3)CC2=O)cc1 (stereo unspecified) | 0 | 0 | 0 | 0 | 0 | 0
Cc1cc(C)nc(Nc2ccc(C(=O)O)cc2)n1 | 0 | 0 | 0 | 0 | 0 | 58.5
O=[N+]([O-])c1ccc(NN=Cc2ccccc2)nc1 | 0 | 0 | 0 | 0 | 0 | 0
Oc1ccc(/C=N/Nc2nccnc2Cl)c(O)c1 | 0 | 0 | 0 | 0 | 0 | 81.0
COc1ccc2[nH]c(=O)c(CN(C(=O)C3CCCO3)c3ccc(C)c(C)c3)cc2c1 (stereo unspecified) | 0 | 0 | 48 | 0 | 0 | 0
Cc1ccc(NC(=O)COC(=O)Cn2ccc(=O)[nH]c2=O)cc1C | 0 | 0 | 40 | 0 | 0 | 0
Cn1c(=O)c(C(=O)Nc2ncccc2O)c(O)c2ccccc21 | 0 | 0 | 0 | 0 | 0 | 0
O=C(CN1CCCCC1)N=Nc1c(O)[nH]c2ccccc12 | 0 | 0 | 41 | 0 | 0 | 0
c1ccc(C[n+]2cccc3c4ccccc4ccc32)cc1 | 0 | 0 | 0 | 0 | 0 | 52.5
CCCc1cc(=O)oc2c3c(cc(OCC(=O)N4CCC[C@H]4C(=O)O)c12)OC(C)(C)CC3 | 0 | 0 | 42.7 | 0 | 0 | 0
CC1=C(C(=O)N(C)C)CC(CC(=O)NCc2cccc3ccccc23)C(=O)N1Cc1ccccc1 (stereo unspecified) | - | 0 | - | - | - | -
N#CC(OC(=O)c1ccccc1)c1cccc([N+](=O)[O-])c1 (stereo unspecified) | 0 | 0 | 0 | 0 | 72 | 0
CCN(CC)c1ccc(N2C(=O)c3ccccc3C2=O)cc1 | 0 | 0 | 101.7 | - | 0 | 0
O=C(COc1ccccc1Cl)NC1CC1 | 0 | 0 | 0 | 0 | 0 | 0
CSCCC(NC(=O)c1ccco1)C(=O)NCc1ccc(F)cc1 (stereo unspecified) | 0 | 0 | 0 | 0 | 0 | 0
CN(c1ccccc1)S(=O)(=O)c1cccc(NC(=O)CN2C(=O)NC3(CCCC3)C2=O)c1 | 0 | 0 | 0 | 0 | 0 | 0
COc1ccc(S(=O)(=O)NCC(=O)N(CC(=O)NCC2CCCO2)Cc2ccccc2)cc1 (stereo unspecified) | 0 | 0 | 0 | 0 | 0 | 70.8
COc1cc(C(=O)NCC(=O)NNC(=O)C2COc3ccccc3O2)cc(OC)c1OC (stereo unspecified) | 0 | 0 | 0 | 0 | 0 | 0
Cn1c(SCC(=O)NCc2cccs2)nnc1-c1ccncc1 | 0 | 0 | 0 | 0 | 0 | 59
COc1ccc(-c2ccc(C(=O)Nc3cccc(NS(C)(=O)=O)c3)c3occc23)c(C)c1 | - | 0 | - | - | - | 0
O=C(O)c1cc2c([nH]c1=O)CCCC2 | 0 | 0 | 0 | - | 0 | 0
COc1ccc(CNC(=O)O[C@H]2CN(C(=O)OC(C)C)N(C(=O)OC(C)C)[C@@H]3CN(S(=O)(=O)c4ccc(C)cc4)C[C@]23O)cc1OC | - | 0 | - | - | - | 0
NS(=O)(=O)c1ccc(CNC(=S)NCc2ccc(F)cc2)cc1 | 0 | 0 | 39 | 0 | 0 | 0
COc1cc(CCC(=O)Nc2nnc(C)s2)cc(OC)c1OC | 0 | 33 | 0 | 0 | 0 | 0
SMILES | CDK5 p35 inh | Glyco luc inh | CAL PDZ FP-1 | CAL PDZ FP-2 | PvdQ acylase | Vif inh
NC(=O)NC(CCC(=O)O)C(=O)O (stereo unspecified) | 0 | 0 | 0 | 0 | 0 | 65
CCOC(=O)C1(Cc2cccc(OC)c2)CCN(CC(O)CO)CC1 (stereo unspecified) | 0 | 0 | 0 | 0 | 0 | 0
Cc1ccc(S(=O)(=O)C(NC(=O)c2ccccc2)=C(Cl)Cl)cc1 | 0 | 74.9 | 0 | 0 | 0 | ?
COc1ccc(-c2cc(-c3nc4ccccn4c3NCc3ccccc3)ccc2OC)cc1 | 0 | 0 | 0 | 0 | 0 | 77
CN(C)c1ncnc2c1ncn2[C@H]1CN(Cc2cccnc2)C[C@@H](CO)O1 | - | 0 | - | - | - | 0
COC1OC2COC(c3ccccc3)OC2C2OC12 (stereo unspecified) | 0 | 0 | 143.9 | 0 | 0 | 0

High-throughput results from PubChem BioAssay.
